In article PMC3077087 (Cancer research, 2011):

Legend:
[1] = system: mTORC1 and mTORC2 signaling; assay: In vitro mTORC1/mTORC2 signaling; assay type: cell-based; settings: for Akt phosphorylation at mTORC2-specific Ser473 site: Supplemental Figure 1A
GEO colorectal xenograft [2] = assay: GEO xenograft pharmacodynamics; assay type: in vivo, mice; settings: GEO xenografts, 12 days
Method in brief: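 GEO cells implanted s.c. in right flank of nu/nu CD-1 mice and dosed for 12 days. Tumors collected 2, 8 and 24 h post-dose and snap frozen. Phospho- and total 4E-BP1 (37/46), Akt (473), S6 (235/236) quantified by Western blot; n=2.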

RIP-Tag2 tumors [3] = assay: VEGF in RIP-Tag2 tumor lysates, multiplex antibody array; assay type: in vivo, mice; settings: for VEGF-B expression: data not shown
Method in brief: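 Tumors from RIP-Tag2 mice given vehicle, test compound or rapamycin. Tumor lysates run on mouse angiogenesis antibody arrays per manufacturer's directions. VEGF signal read as pixel density. SEM of 3–8 mice per group; ANOVA with Fisher PLSD.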

RIP-Tag2 tumors [4] = assay: RIP-Tag2 tumor vascularity; assay type: in vivo, mice
Method in brief: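 RIP-Tag2 mice, 9–10 weeks old, dosed up to 7 days. Vehicle (Labrafil or water); test compound 75 mg/kg BID by gavage; OSI-930 200 mg/kg QD by gavage; rapamycin 20 mg/kg QD ip. Perfusion-fixed, 60–80 µm sections stained for CD31 and basement membrane. Area density at threshold 30–50; empty sleeves scored. SEM of 3–8 mice per group; ANOVA/Fisher PLSD.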

[5] = system: RIP-Tag2 pancreatic neuroendocrine tumors; assay: Signaling, proliferation and apoptosis in RIP-Tag2 tumors, single agents; assay type: in vivo, mice; settings: for Akt and 4E-BP1 phosphorylation: 7-day treatment
Method in brief: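 RIP-Tag2 mice (9–10 weeks) treated 7 days: test compound 75 mg/kg BID gavage, rapamycin 20 mg/kg QD ip, or vehicle. Perfusion-fixed tumor sections (60–80 µm) immunostained for phospho-S6K, phospho-Akt and phospho-4E-BP1 with CD31, plus phospho-histone H3 and activated caspase-3. Examined by fluorescence/confocal microscopy and quantified. SEM of 3–8 mice per group; ANOVA with Fisher PLSD.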

mTOR = mTOR (Homo sapiens, UniProt P42345); assay: Panel of 98 purified protein kinases: mTOR; assay type: biochemical; settings: 98 purified protein kinases panel
PI3Kδ = PI3Kδ (Homo sapiens, UniProt O00329); assay: Panel of 98 purified protein kinases: PI3Kδ; assay type: biochemical; settings: 98 purified protein kinases panel, data not shown
PI3Kγ = PI3Kγ (Homo sapiens, UniProt P48736); assay: Panel of 98 purified protein kinases: PI3Kγ; assay type: biochemical; settings: 98 purified protein kinases panel, data not shown
RET = RET (Homo sapiens, UniProt P07949); assay: Panel of 98 purified protein kinases: RET; assay type: biochemical; settings: 98 purified protein kinases panel, data not shown
JNK3 = JNK3 (Homo sapiens, UniProt P53779); assay: Panel of 98 purified protein kinases: JNK3; assay type: biochemical; settings: 98 purified protein kinases panel, data not shown
MEK2 = MEK2 (Homo sapiens, UniProt P36507); assay: Panel of 98 purified protein kinases: MEK2; assay type: biochemical; settings: 98 purified protein kinases panel, data not shown
PDK1 = molecular target: T1, PDK1 (Homo sapiens, UniProt O15530); assay: Activity against PDK1; assay type: biochemical
T1 sequence (O15530 1-556): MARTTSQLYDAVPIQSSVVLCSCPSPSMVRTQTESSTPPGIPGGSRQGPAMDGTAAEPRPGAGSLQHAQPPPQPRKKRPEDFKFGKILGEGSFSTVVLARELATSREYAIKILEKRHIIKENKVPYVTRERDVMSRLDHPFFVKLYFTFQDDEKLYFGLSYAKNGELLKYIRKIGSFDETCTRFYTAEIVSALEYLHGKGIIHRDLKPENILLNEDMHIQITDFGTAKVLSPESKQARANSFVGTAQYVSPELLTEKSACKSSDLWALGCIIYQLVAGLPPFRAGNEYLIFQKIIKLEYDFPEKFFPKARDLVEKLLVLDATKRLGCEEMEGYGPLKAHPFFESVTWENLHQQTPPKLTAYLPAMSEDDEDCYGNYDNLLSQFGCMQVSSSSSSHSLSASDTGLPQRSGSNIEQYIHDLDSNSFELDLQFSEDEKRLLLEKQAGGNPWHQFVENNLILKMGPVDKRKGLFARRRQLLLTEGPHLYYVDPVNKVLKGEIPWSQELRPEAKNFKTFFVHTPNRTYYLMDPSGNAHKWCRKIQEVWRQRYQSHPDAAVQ

GEO colorectal xenograft [6] = assay: GEO xenograft tumor growth; assay type: in vivo, mice; settings: GEO xenografts, compared with rapamycin
RIP-Tag2 tumors [7] = assay: Vascular regrowth after cessation of OSI-930 in RIP-Tag2 tumors; assay type: in vivo, mice
RIP-Tag2 tumors [8] = assay: Intratumoral hemorrhage; assay type: in vivo, mice; settings: 4 days after cessation of OSI-930
Method in brief: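 Regrowth design in 10-week-old RIP-Tag2 mice: OSI-930 for 7 days, then vehicle, test compound or rapamycin for 4 days; vehicle-only arm runs 11 days. Perfusion-fixed tumors cut at 60–80 µm. Erythrocytes immunostained; area density from fluorescence images at empirical threshold 30–50. Values are SEM of 3–8 mice per group; ANOVA with Fisher PLSD.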

PIP5Kγ = PIP5Kγ (Homo sapiens, UniProt O60331); assay: Panel of 98 purified protein kinases: PIP5Kγ; assay type: biochemical; settings: 98 purified protein kinases panel, data not shown
Chain of PIP5Kγ (O60331 whole entry): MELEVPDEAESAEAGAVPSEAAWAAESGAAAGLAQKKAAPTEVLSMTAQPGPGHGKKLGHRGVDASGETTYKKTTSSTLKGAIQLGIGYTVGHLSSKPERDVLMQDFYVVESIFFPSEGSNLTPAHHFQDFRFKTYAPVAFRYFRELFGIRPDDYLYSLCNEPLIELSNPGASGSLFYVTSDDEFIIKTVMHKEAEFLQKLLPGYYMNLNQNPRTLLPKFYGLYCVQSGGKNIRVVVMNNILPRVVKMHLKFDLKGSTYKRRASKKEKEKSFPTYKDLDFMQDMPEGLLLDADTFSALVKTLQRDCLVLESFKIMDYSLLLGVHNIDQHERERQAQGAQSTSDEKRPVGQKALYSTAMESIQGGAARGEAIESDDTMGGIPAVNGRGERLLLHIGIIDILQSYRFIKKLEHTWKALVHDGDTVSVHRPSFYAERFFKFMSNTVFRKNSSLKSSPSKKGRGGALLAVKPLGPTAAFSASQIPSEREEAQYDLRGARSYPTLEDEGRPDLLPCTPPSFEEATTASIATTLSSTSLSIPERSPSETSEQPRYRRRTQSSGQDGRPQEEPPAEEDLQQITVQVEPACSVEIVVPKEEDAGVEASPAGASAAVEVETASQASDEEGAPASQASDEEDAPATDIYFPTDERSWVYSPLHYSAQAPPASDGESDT

Chain of RET (P07949 29-1114, species assumed): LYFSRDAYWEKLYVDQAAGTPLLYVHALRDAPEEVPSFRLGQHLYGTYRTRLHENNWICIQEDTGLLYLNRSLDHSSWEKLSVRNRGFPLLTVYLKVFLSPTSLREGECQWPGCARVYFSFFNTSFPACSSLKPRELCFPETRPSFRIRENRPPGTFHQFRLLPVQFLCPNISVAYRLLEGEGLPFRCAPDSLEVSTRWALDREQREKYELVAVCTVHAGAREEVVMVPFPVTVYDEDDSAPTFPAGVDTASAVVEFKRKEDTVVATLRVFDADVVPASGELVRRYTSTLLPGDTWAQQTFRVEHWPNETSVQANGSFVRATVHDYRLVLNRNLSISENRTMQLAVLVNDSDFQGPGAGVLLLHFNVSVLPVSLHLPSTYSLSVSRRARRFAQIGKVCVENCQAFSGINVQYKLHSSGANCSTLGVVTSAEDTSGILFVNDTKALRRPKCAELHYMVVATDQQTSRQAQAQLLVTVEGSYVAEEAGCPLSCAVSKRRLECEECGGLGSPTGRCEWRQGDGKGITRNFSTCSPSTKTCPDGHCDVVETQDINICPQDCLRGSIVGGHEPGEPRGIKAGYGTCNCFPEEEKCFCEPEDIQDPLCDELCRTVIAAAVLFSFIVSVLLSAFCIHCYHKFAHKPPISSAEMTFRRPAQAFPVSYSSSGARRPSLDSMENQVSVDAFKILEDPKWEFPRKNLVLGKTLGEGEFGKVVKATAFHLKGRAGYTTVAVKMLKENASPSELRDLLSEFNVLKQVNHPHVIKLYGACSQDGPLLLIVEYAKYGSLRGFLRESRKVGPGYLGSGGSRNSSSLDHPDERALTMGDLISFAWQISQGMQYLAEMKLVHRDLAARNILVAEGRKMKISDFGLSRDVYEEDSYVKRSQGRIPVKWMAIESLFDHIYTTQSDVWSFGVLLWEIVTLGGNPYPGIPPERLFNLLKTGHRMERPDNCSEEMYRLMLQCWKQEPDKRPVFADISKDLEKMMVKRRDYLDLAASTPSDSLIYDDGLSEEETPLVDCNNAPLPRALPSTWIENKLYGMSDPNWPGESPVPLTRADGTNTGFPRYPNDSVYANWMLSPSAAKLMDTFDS
Chain of PI3Kγ (P48736 whole entry, species assumed): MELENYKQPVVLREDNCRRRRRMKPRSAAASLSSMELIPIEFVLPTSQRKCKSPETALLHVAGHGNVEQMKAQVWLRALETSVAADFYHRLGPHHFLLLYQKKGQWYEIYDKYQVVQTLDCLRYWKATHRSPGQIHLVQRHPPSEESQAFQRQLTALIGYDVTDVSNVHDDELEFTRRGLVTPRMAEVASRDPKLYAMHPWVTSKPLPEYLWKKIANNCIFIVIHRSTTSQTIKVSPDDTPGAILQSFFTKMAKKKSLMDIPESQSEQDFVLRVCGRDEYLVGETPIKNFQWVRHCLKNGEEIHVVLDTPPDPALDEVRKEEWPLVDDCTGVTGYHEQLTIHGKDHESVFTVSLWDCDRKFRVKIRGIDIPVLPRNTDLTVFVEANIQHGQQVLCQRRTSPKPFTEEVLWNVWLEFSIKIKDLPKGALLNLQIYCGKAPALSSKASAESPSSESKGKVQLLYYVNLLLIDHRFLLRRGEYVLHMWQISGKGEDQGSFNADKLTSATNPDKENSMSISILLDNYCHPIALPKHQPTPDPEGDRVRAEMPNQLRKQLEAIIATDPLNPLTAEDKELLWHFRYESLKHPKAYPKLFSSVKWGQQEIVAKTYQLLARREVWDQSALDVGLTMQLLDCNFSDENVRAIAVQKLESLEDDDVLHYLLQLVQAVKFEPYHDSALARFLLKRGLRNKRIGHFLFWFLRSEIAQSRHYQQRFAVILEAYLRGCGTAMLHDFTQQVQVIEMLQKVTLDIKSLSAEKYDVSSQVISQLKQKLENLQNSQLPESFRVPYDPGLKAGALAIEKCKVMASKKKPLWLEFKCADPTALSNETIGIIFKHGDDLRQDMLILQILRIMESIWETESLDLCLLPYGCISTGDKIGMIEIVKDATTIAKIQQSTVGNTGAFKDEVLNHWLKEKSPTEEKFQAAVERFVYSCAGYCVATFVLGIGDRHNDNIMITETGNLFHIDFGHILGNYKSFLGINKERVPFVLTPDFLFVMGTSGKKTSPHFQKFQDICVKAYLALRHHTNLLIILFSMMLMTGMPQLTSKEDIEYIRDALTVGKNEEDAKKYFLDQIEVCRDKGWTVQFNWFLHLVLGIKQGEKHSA
Chain of PI3Kδ (O00329 whole entry, species assumed): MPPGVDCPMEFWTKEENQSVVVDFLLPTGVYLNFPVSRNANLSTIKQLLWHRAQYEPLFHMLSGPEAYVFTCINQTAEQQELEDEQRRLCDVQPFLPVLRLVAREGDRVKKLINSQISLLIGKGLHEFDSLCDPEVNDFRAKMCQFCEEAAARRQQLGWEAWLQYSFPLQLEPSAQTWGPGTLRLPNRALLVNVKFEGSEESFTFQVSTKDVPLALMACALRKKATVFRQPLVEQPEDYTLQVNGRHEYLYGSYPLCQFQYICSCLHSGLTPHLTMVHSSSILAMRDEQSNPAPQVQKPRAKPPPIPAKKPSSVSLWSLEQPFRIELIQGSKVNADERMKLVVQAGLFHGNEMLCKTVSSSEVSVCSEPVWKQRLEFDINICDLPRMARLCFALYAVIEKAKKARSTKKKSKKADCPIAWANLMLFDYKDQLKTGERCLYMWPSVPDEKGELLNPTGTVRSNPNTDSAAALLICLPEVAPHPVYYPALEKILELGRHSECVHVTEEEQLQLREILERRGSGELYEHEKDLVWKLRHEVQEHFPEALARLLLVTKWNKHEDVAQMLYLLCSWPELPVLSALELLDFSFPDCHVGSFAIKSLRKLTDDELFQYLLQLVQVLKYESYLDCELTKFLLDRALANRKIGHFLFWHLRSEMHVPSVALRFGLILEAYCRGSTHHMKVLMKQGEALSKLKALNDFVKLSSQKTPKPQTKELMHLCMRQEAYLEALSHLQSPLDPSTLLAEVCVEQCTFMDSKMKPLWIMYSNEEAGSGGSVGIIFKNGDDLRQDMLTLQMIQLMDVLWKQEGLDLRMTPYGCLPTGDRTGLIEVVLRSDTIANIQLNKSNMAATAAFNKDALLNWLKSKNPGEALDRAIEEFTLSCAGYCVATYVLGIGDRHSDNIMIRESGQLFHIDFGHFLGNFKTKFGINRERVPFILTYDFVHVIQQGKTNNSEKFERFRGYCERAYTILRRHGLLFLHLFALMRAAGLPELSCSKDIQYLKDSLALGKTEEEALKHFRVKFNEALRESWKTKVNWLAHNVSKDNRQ
Chain of PI3Kδ (P27986 whole entry partner, species assumed): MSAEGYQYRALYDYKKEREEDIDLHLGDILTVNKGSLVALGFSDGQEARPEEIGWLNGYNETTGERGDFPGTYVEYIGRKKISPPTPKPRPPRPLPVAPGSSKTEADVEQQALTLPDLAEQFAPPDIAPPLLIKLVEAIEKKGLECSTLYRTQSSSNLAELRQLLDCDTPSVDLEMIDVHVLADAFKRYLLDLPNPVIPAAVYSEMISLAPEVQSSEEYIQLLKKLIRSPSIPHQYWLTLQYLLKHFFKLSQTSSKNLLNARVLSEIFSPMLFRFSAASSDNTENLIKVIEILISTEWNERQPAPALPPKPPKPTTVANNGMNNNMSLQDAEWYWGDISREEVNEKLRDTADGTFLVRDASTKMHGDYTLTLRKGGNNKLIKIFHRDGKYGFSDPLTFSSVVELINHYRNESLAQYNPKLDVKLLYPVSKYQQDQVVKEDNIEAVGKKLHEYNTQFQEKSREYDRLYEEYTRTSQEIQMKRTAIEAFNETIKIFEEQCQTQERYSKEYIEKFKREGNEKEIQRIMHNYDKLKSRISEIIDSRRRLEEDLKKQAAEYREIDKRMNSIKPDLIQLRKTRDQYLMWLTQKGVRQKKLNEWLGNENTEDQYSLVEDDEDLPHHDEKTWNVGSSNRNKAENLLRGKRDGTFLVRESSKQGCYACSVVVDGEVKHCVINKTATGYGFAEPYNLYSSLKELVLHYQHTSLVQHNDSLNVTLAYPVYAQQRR
Chain of JNK3 (P53779 whole entry, species assumed): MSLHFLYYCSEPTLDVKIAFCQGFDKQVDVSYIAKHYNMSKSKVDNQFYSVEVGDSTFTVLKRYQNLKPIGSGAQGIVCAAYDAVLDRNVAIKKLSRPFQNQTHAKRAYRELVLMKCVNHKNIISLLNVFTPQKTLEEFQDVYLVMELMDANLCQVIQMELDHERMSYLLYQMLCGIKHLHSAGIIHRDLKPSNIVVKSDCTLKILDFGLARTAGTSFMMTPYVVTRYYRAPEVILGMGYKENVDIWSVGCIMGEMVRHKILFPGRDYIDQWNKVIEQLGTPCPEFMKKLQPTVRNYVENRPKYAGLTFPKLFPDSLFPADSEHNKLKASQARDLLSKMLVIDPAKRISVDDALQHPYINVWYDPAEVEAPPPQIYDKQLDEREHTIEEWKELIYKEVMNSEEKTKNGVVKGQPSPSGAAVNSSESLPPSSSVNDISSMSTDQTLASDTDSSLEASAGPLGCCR

Row | inhibition of mTOR (mTOR) | inhibition of PI3Kδ (PI3Kδ) | inhibition of PI3Kγ (PI3Kγ) | inhibition of RET (RET) | activity against PDK1 (PDK1) | Compound | 4E-BP1 phosphorylation at Ser37/46 [1] | Akt phosphorylation at mTORC2-specific Ser473 site [1] | VEGF-B expression (RIP-Tag2 tumors [3]) | empty basement membrane sleeves (vessel regression) (RIP-Tag2 tumors [4]; RIP-Tag2, 7 days) | Akt and 4E-BP1 phosphorylation [5] | tumor growth (GEO colorectal xenograft [6]) | other results
1 |  |  |  |  |  | CO[C@H]1C[C@@H]2CC[C@@H](C)[C@@](O)(O2)C(=O)C(=O)N2CCCC[C@H]2C(=O)O[C@H]([C@H](C)C[C@@H]2CC[C@@H](O)[C@H](OC)C2)CC(=O)[C@H](C)/C=C(\C)[C@@H](O)[C@@H](OC)C(=O)[C@H](C)C[C@H](C)/C=C/C=C/C=C/1C [rapamycin, reference compound] | failed to inhibit | failed to inhibit | unchanged | not apparent | not observed |  | S6Kinase and its substrate S6 [1]: inhibited; phospho-S6 and phospho-4E-BP1 (GEO colorectal xenograft [2]; 20 mg/kg): inhibited; reduction of VEGF-A (densitometric analysis) (RIP-Tag2 tumors [3]): no significant reduction; reduction of tumor vascularity (CD31) compared to baseline (RIP-Tag2 tumors [4]; RIP-Tag2, 7 days): not significantly reduced; phopsho-S6K relative to control [5]: inhibited
2 | fully inhibited | greater than 90% | greater than 90% | greater than 90% | inactive | Nc1nccn2c1c(-c1cc3cccc(Cl)c3[nH]1)nc2[C@H]1CC[C@H](C(=O)O)CC1 [OXA-01] | inhibited | dose-dependently attenuated | unchanged | not apparent | decreased | slowed tumor growth more than did rapamycin | inhibition of JNK3 (JNK3): inhibited; inhibition of MEK2 (MEK2): inhibited; reduction of tumor vascularity (CD31) (RIP-Tag2 tumors [4]; RIP-Tag2, at 1, 2, or 4 days): not detectably reduced; decrease in tumor vessel regrowth (RIP-Tag2 tumors [7]; named drug for 1 day after withdrawal of OSI-930, data not shown): no significant decrease; apoptosis measured by activated-caspase-3 ([5]; 7 days): increased; cellular proliferation determined by phospho-histone H3 ([5]; 7 days): decreased
3 |  |  |  |  |  | O=C(Nc1ccc(OC(F)(F)F)cc1)c1sccc1NCc1ccnc2ccccc12 [OSI-930] |  |  |  | numerous |  |  | decrease in vessel density (RIP-Tag2 tumors [7]; OSI-930 7 days, then vehicle 4 days after cessation): 18%; reduction of tumor vascularity (RIP-Tag2 tumors [7]; regrowth study, OSI-930 for 7 days): 63%; TER-119 levels, difference from baseline (RIP-Tag2 tumors [8]): ≤ 28%
4 | fully inhibited | greater than 90% | greater than 90% | greater than 90% | inactive | COc1cccc2cc(-c3nc([C@H]4CC[C@H](C(=O)O)CC4)n4ncnc(N)c34)[nH]c12 [OSI-027] | inhibited | dose-dependently attenuated |  |  |  | slowed tumor growth more than did rapamycin | inhibition of PIP5Kγ (PIP5Kγ): significantly inhibited; 4E-BP1, Akt, and S6 phosphorylation (GEO colorectal xenograft [2]; 65 mg/kg, after 2 hours): decreased
